Experimental data reported in ChEMBL document CHEMBL1817551, “Design of small molecule inhibitors of acetyl-CoA carboxylase 1 and 2 showing reduction of hepatic malonyl-CoA levels in vivo in obese Zucker rats” (Bioorg Med Chem, 2011).
In brackets after ≈: the same amount, converted by molar mass.

Tests used:
Acetyl-CoA carboxylase 2 = Acetyl-CoA carboxylase 2 (Homo sapiens, UniProt O00763); experiment: Inhibition of human recombinant his-tagged ACC2 expressed in baculovirus/Sf9 cell assessed as inorganic phosphate formation […] measured after 1.5 hrs by Malachite green reagent method
[1] = Lipophilicity, log D of the compound; assay type: physicochemical; settings: octanol/water
Acetyl-CoA carboxylase 1 [2] = molecular target: Acetyl-CoA carboxylase 1 (Homo sapiens, UniProt Q13085); experiment: Inhibition of human recombinant his-tagged ACC1 expressed in baculovirus/Sf9 cell assessed as inorganic phosphate formation […] measured after 1.5 hrs by Malachite green reagent method
[3] = Solubility of the compound after 16 hrs by LC-UV/MS analysis; assay type: physicochemical
Acetyl-CoA carboxylase 1 [4] = molecular target: Acetyl-CoA carboxylase 1 (Rattus norvegicus, UniProt P11497); experiment: Inhibition of rat ACC1 assessed as inorganic phosphate generation preincubated for 5 mins measured after 1.5 hrs using Malachite green reagent method
CYP3A4 = CYP3A4 (Homo sapiens, UniProt P08684); experiment: Inhibition of CYP3A4 at 13 uM; assay type: ADME
[5] = Clearance in Sprague-Dawley rat at 3 to 5 umol/kg, iv; assay type: ADME, organism-based; settings: in vivo
Rattus norvegicus [6] = experiment: Ratio of […] to fraction unbound in Sprague-Dawley rat at 3 to 5 umol/kg, iv; assay type: ADME, organism-based; settings: in vivo
CYP1A2 = molecular target: T1, CYP1A2 (Homo sapiens, UniProt P05177); experiment: Inhibition of CYP1A2 at 13 uM; assay type: ADME
T1 sequence (P05177 whole entry): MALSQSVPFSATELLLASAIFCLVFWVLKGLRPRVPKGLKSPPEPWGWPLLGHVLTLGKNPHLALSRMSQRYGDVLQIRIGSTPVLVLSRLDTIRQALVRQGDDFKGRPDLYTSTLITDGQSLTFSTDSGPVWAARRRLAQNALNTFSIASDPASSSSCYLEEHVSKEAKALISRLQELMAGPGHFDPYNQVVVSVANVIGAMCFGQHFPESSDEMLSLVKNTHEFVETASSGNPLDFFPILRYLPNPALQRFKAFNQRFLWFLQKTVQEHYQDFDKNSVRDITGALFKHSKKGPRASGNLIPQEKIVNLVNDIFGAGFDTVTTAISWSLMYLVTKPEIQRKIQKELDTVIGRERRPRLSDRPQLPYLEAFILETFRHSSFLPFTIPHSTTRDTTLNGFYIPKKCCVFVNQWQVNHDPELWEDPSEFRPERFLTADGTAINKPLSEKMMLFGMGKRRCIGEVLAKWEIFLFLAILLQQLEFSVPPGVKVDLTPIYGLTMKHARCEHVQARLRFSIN

[7] = Clearance in C57BL/6 mouse at 20 umol/kg, iv and 20 umol/kg, po; assay type: ADME, organism-based; settings: in vivo
Rattus norvegicus [8] = experiment: Antiobesity activity in obese Zucker rat assessed as reduction in hepatic malonyl-coA level, iv administered 2 hrs; assay type: functional; set-up: scale not given: the % may be the effect or the level left
Method in brief: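 Obese Zucker rats were anaesthetized with Inactin (180 mg/kg ip), tracheotomized and fitted with carotid and jugular catheters. After 1.5 h post-surgery stabilization at 37.5 °C, compound or vehicle was infused iv; lean vehicle controls were included. Hepatic malonyl-CoA was measured by ion-pair HPLC–negative ESI MS/MS against a ¹³C₃ internal standard and related to plasma free exposure (fu×Cp/rat ACC2 IC50).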

[9] = molecular target: Acetyl-Coenzyme A carboxylase 2 (Rattus norvegicus, UniProt Q1HEC0); experiment: Inhibition of ACC2 […] preincubated for 15 mins measured after 1.5 hrs using Malachite green reagent method
[10] = Oral bioavailability in C57BL/6 mouse at 20 umol/kg; assay type: ADME, organism-based; settings: in vivo
[11] = Half life in C57BL/6 mouse at 20 umol/kg, po; assay type: ADME, organism-based; settings: in vivo
[12] = Volume of distribution in C57BL/6 mouse at 20 umol/kg, iv and 20 umol/kg, po; assay type: ADME, organism-based; settings: in vivo
CYP2D6 = CYP2D6 (Homo sapiens, UniProt P10635); experiment: Inhibition of CYP2D6 at 13 uM; assay type: ADME
[13] = molecular target: Voltage-gated inwardly rectifying potassium channel KCNH2 (Homo sapiens, UniProt Q12809)
[14] = Intrinsic clearance in human liver microsome at 1 uM after 30 mins by LC-UV/MS analysis; assay type: ADME; settings: liver microsomes
[15] = Fraction unbound in human plasma at 10 uM after 18 hrs by equilibrium dialysis method; assay type: ADME, cell-free
Homo sapiens = organism: Homo sapiens; experiment: Ratio IC50 for human ACC2 to IC50 for human ACC1
CYP2C19 = CYP2C19 (Homo sapiens, UniProt P33261); experiment: Inhibition of CYP2C19 at 13 uM; assay type: ADME
CYP2C9 = CYP2C9 (Homo sapiens, UniProt P11712); experiment: Inhibition of CYP2C9 at 13 uM; assay type: ADME
Cytochrome P450 3A4 = Cytochrome P450 3A4 (Homo sapiens, UniProt P08684); experiment: Inhibition of CYP3A4; assay type: ADME
Cytochrome P450 1A2 = molecular target: T2, Cytochrome P450 1A2 (Homo sapiens, UniProt P05177); experiment: Inhibition of CYP1A2; assay type: ADME
T2 sequence (P05177 whole entry): T1 sequence (P05177 whole entry)

Cytochrome P450 2C9 = Cytochrome P450 2C9 (Homo sapiens, UniProt P11712); experiment: Inhibition of CYP2C9; assay type: ADME
Sequence of Cytochrome P450 2C9 (P11712 whole entry): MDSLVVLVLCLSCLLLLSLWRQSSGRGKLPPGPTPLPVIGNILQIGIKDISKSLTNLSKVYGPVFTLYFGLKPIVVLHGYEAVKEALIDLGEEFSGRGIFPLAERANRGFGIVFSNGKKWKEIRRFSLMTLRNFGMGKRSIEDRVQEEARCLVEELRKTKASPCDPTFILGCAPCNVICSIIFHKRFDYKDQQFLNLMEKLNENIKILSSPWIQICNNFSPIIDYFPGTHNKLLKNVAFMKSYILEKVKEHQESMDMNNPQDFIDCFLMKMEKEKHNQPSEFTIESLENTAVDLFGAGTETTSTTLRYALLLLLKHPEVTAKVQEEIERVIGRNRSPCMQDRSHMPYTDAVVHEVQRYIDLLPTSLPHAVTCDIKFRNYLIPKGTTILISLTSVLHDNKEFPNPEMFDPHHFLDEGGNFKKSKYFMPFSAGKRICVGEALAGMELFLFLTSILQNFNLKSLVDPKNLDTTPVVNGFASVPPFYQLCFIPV

Sequence of Acetyl-CoA carboxylase 2 (O00763 whole entry): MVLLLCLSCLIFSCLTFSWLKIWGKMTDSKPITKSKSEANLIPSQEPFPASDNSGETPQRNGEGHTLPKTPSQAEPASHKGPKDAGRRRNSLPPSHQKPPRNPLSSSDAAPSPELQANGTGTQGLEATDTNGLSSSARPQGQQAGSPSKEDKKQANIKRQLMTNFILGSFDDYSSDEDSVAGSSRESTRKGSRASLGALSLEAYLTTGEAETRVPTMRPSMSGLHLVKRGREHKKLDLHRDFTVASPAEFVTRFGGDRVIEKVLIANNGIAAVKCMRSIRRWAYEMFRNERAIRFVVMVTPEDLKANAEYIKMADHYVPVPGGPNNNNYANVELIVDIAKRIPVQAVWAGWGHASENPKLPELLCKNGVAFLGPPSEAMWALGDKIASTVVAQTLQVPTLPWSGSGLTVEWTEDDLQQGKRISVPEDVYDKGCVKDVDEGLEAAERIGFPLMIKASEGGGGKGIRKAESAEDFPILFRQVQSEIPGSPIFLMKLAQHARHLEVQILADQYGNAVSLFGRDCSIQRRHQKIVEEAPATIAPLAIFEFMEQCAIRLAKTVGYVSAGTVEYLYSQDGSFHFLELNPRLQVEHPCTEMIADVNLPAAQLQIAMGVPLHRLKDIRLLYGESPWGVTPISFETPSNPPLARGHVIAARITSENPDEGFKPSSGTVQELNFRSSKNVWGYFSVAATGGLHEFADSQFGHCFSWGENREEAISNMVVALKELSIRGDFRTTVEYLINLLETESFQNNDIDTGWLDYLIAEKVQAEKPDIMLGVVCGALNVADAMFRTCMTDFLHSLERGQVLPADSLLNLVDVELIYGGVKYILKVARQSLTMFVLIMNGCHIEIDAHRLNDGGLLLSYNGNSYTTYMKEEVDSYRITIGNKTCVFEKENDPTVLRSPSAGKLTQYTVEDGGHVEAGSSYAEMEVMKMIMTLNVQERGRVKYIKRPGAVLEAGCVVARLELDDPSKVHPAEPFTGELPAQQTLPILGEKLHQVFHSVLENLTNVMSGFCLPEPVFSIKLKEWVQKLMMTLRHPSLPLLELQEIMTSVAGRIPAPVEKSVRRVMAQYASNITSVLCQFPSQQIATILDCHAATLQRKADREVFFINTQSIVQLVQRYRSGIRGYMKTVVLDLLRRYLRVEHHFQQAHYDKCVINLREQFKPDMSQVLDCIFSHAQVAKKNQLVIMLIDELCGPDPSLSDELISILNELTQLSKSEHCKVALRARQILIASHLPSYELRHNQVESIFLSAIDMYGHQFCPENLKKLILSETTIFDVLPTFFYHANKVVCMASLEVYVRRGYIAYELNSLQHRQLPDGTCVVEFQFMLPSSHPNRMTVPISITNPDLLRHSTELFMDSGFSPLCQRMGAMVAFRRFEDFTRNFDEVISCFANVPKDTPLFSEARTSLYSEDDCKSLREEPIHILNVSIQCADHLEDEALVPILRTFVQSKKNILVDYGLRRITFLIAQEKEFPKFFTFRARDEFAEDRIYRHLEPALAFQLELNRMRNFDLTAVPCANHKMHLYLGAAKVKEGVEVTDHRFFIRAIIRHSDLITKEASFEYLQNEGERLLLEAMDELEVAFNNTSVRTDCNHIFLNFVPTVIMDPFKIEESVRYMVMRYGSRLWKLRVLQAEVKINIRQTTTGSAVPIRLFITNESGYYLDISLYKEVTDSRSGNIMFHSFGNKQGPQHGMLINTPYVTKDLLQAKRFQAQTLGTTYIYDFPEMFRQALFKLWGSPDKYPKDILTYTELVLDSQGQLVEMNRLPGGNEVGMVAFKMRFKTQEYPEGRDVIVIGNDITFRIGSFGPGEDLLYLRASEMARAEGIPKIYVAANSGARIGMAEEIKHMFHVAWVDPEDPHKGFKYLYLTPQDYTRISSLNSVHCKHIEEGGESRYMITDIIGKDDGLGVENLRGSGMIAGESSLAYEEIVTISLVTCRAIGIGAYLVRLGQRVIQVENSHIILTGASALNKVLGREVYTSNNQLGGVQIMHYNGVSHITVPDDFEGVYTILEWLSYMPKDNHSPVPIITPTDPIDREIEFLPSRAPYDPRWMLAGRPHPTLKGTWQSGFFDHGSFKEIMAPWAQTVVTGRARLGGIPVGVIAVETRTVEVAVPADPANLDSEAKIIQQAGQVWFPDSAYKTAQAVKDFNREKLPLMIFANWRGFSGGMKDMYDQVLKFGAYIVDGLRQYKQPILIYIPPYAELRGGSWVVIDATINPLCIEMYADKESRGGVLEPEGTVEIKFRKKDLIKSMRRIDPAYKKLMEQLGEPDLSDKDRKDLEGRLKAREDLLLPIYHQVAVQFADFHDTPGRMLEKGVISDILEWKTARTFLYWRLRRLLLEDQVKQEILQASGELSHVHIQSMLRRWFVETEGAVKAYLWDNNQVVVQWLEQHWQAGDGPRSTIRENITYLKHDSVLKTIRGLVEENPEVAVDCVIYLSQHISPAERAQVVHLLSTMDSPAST
Sequence of CYP2D6 (P10635 whole entry): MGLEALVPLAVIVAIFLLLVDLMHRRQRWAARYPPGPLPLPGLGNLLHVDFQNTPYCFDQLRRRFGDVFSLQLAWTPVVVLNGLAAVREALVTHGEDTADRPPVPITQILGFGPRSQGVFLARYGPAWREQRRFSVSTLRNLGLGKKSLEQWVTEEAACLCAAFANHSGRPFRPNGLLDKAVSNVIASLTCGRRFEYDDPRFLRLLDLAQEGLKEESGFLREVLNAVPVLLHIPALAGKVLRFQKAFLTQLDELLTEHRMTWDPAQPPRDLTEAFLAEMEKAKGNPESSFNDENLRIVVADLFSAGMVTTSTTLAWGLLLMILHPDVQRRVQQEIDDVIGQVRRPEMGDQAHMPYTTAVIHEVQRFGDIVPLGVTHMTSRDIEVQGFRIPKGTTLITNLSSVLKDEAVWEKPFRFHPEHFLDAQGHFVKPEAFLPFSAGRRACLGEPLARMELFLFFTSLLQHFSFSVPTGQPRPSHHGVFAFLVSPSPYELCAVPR
Sequence of CYP2C19 (P33261 whole entry): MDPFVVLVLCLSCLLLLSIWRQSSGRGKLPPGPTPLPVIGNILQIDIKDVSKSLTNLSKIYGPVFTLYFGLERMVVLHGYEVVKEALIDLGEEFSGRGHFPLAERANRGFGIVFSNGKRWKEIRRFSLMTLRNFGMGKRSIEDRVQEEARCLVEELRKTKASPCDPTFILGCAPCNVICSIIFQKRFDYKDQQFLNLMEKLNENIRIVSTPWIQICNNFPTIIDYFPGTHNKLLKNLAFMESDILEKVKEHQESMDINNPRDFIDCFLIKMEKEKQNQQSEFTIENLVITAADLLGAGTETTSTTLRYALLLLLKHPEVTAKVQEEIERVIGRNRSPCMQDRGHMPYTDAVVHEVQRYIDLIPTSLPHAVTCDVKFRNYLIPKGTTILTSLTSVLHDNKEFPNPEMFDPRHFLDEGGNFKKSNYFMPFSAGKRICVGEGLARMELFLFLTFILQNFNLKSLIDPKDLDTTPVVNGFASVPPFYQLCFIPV
Sequence of CYP2C9 (P11712 whole entry): as the sequence (P11712 whole entry) above
Sequence of CYP3A4 (P08684 whole entry): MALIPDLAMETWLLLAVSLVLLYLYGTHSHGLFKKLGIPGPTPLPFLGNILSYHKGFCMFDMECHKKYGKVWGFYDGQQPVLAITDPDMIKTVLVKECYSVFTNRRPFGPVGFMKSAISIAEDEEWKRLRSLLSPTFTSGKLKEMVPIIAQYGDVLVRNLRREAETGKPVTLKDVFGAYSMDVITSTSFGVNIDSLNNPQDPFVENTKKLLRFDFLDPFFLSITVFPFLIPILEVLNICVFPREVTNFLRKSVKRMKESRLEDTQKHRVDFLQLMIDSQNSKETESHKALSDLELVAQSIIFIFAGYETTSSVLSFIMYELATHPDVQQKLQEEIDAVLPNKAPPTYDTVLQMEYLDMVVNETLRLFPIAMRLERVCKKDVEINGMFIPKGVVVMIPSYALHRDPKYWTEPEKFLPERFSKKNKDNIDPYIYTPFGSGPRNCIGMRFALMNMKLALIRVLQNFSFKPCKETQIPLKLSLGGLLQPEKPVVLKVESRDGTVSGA
Sequence of Cytochrome P450 3A4 (P08684 whole entry): as above

| SMILES | IC50 (Acetyl-CoA carboxylase 2) [µM] | logD [1] | IC50 (Acetyl-CoA carboxylase 1 [2]) [µM] | further results |
| --- | --- | --- | --- | --- |
| CC(C)(C)OC(=O)NC[C@H]1CC[C@@H](CNC(=O)c2cc(-c3ccccc3)nc3ccccc23)CC1 | 1 |  |  |  |
| Cc1cc(C(=O)NC[C@H]2CC[C@H](CNC(=O)OC(C)(C)C)CC2)cc(-c2ccccc2)n1 |  | 5.3 |  |  |
| CC(C)(C)OC(=O)NC[C@H]1CC[C@H](CNC(=O)c2cc(-c3ccc(CN)cc3)nc3ccccc23)CC1 |  | 3.2 | 1.7 |  |
| CN(C)CCn1cc(-c2cc(C(=O)NC[C@H]3CC[C@H](CNC(=O)OC(C)(C)C)CC3)c3ccccc3n2)cn1 |  | 3.6 | 1.3 |  |
| CC(C)(C)OC(=O)NC[C@H]1CC[C@H](CNC(=O)c2cc(-c3cccc(CN)c3)nc3ccccc23)CC1 | 0.052 | 3.4 | 0.24 | solubility at 16 h [3]: 8 µM (≈ 4.02 µg/mL); clearance [5]: 104 mL/min/kg; IC50 (Cytochrome P450 3A4): 2.4 µM; IC50 (Cytochrome P450 1A2): 4 µM; IC50 (Cytochrome P450 2C9): 0.8 µM; microsomal CLint at 1 µM [14]: 14 µL/min/mg |
| CC(C)(C)OC(=O)NC[C@H]1CC[C@H](CNC(=O)c2cc(N3CCC(CN)CC3)nc3ccccc23)CC1 | 0.69 | 3.2 | 4.3 |  |
| CC(C)(C)OC(=O)NC[C@H]1CC[C@H](CNC(=O)c2cc(-c3cn[nH]c3)nc3ccccc23)CC1 | 0.57 | 3.5 | 2.3 |  |
| CN(C)CCOC1CN(c2cc(C(=O)NC[C@H]3CC[C@H](CNC(=O)OC(C)(C)C)CC3)c3ccccc3n2)C1 |  | 3 |  |  |
| CC(C)(C)OC(=O)NC[C@H]1CC[C@H](CNC(=O)c2cc(-c3ccncc3)nc3ccccc23)CC1 |  | 4.4 | 1.1 | solubility at 16 h [3]: < 1 µM; microsomal CLint at 1 µM [14]: 146 µL/min/mg |

The next lines start with results.

| IC50 (Acetyl-CoA carboxylase 2) [µM] | logD [1] | IC50 (Acetyl-CoA carboxylase 1 [2]) [µM] | SMILES | further results |
| --- | --- | --- | --- | --- |
| 0.69 |  |  | CC(C)(C)OC(=O)NC[C@H]1CC[C@H](CNS(=O)(=O)c2cc(-c3ccccc3)nc3ccccc23)CC1 |  |
| 0.11 | 3.6 | 1.2 | CN(C)CCC1CCN(c2cc(C(=O)NC[C@H]3CC[C@H](CNC(=O)OC(C)(C)C)CC3)c3ccccc3n2)CC1 | solubility at 16 h [3]: 79 µM (≈ 43.6 µg/mL); IC50 (Acetyl-CoA carboxylase 1 [4]): 0.46 µM; inhibition at 13 µM (CYP3A4): < 50%; clearance [5]: 32 mL/min/kg; Ratio (Rattus norvegicus [6]): 800; inhibition at 13 µM (CYP1A2): < 50%; clearance [7]: 46 mL/min/kg; Activity (Rattus norvegicus [8]): 50%; IC50 [9]: 0.19 µM; bioavailability [10]: 131%; half-life [11]: 4.5 h; Vd [12]: 6.7 L/kg; inhibition at 13 µM (CYP2D6): < 50%; IC50 [13]: > 33 µM; microsomal CLint at 1 µM [14]: 14 µL/min/mg; fraction unbound at 18 h, 10 µM [15]: 0.034; Ratio IC50 (Homo sapiens): 10; inhibition at 13 µM (CYP2C19): < 50%; inhibition at 13 µM (CYP2C9): < 50% |
| 0.23 | 4.5 | 2.3 | CC(C)(C)OC(=O)NC[C@H]1CC[C@H](CNC(=O)c2cc(N3CCC(CCO)CC3)nc3ccccc23)CC1 | Ratio IC50 (Homo sapiens): 10 |
|  | 4.7 |  | CC(C)(C)OC(=O)NC[C@H]1CC[C@H](CNC(=O)c2ccnc(-c3ccccc3)c2)CC1 |  |
| 1.7 | 3.6 | 9.9 | CN(C)CCC1CCN(c2cc(C(=O)NC[C@H]3CC[C@H](COC(=O)NC(C)(C)C)CC3)c3ccccc3n2)CC1 |  |
